In ChEMBL document CHEMBL1148770, “Conformation-activity relationship of neuropeptide S and some structural mutants: helicity affects their interaction with the receptor” (J Med Chem, 2007):
Square brackets hold non-standard residues; d marks the D form. Peptide text beside a SMILES is read from it. Aib = CC(C)(N)C(=O)O

Experiments:
Assay type in all cases: functional, cell-based
[1] = molecular target: T1, Neuropeptide S receptor (Mus musculus) (UniProt Q8BZP8); assay: Agonist activity at mouse recombinant NPSR expressed in HEK293 cells assessed as calcium mobilization relative to baseline
T1 sequence (whole entry): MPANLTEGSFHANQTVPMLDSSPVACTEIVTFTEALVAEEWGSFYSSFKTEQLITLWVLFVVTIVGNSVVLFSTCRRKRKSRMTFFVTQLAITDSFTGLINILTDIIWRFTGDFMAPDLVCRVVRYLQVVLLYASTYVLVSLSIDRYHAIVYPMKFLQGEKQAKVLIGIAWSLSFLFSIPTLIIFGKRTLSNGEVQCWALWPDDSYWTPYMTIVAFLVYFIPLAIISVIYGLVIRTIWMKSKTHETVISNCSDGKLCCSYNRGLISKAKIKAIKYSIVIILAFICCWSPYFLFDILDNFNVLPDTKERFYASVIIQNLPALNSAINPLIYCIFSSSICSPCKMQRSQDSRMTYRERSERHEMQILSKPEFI
How it was run: (§1)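 HEK293 cells stably expressing mouse NPSR, grown in DMEM/10% FBS/2 mM glutamine/hygromycin at 37 °C, 5% CO2. Seeded 50,000 cells/well on poly-D-lysine; next day loaded 30 min at 37 °C with 3 µM Fluo-4 AM, 2.5 mM probenecid, 0.01% pluronic acid. Read in HBSS/20 mM HEPES/probenecid/Brilliant Black at ≈22 °C on FlexStation; peak fluorescence change as % baseline; logistic fit; ≥4 experiments in duplicate.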

Neuropeptide S receptor [2] = molecular target: T2, Neuropeptide S receptor (Mus musculus, UniProt Q8BZP8); assay: Agonist activity at mouse recombinant NPSR expressed in HEK293 cells assessed as calcium mobilization; how it was run: as §1
T2 sequence (Q8BZP8 whole entry): T1 sequence (whole entry)

Neuropeptide S receptor [3] = molecular target: T2, Neuropeptide S receptor; assay: Antagonist activity at mouse NPSR expressed in HEK293 cells assessed as inhibition of 10 nM hNPS-induced calcium mobilization
How it was run: (§2)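 Mouse NPSR stably expressed in HEK293 cells, grown with hygromycin, then plated at 50 000 cells/well. Next day, cells were loaded for 30 min at 37 °C with 3 µM Fluo-4 AM, 2.5 mM probenecid and 0.01% pluronic acid. The assay buffer was HBSS with 20 mM HEPES, probenecid and 500 µM Brilliant Black. Fluorescence was read at about 22 °C. pIC50 came from a logistic fit of peak fluorescence (% of baseline). At least four experiments, each in duplicate.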

Neuropeptide S receptor [4] = molecular target: T2, Neuropeptide S receptor; assay: Antagonist activity at mouse NPSR expressed in HEK293 cells assessed as inhibition of 100 nM hNPS-induced calcium mobilization; how it was run: as §2

Row | Emax [1] [%] | EC50 (Neuropeptide S receptor [2]) [nM] | IC50 (Neuropeptide S receptor [3]) [nM] | IC50 (Neuropeptide S receptor [4]) [nM] | Structure (SMILES)
1 | 65 | 191 | 537 | 1620 | CSCC[C@H](NC(=O)CNC(=O)[C@@H](NC(=O)CNC(=O)[C@@H](NC(=O)C(C)(C)NC(=O)[C@H](CC(N)=O)NC(=O)[C@H](CCCNC(=N)N)NC(=O)[C@H](Cc1ccccc1)NC(=O)[C@@H](N)CO)C(C)C)[C@@H](C)O)C(=O)N[C@@H](CCCCN)C(=O)N[C@@H](CCCCN)C(=O)N[C@H](C(=O)N[C@@H](CO)C(=O)N[C@@H](Cc1ccccc1)C(=O)N[C@@H](CCC(N)=O)C(=O)N[C@@H](CCCNC(=N)N)C(=O)N[C@@H](C)C(=O)N[C@@H](CCCCN)C(=O)N[C@@H](CO)C(=O)O)[C@@H](C)O (H-SFRN[Aib]VGTGMKKTSFQRAKS-OH)
2 | 90 | 28.2 |  |  | CSCC[C@H](NC(=O)CNC(=O)[C@@H](NC(=O)CNC(=O)[C@@H](NC(=O)[C@@H](C)NC(=O)[C@H](CC(N)=O)NC(=O)[C@H](CCCNC(=N)N)NC(=O)[C@H](Cc1ccccc1)NC(=O)[C@@H](N)CO)C(C)C)[C@@H](C)O)C(=O)N[C@@H](CCCCN)C(=O)N[C@@H](CCCCN)C(=O)N[C@H](C(=O)N[C@@H](CO)C(=O)N[C@@H](Cc1ccccc1)C(=O)N[C@@H](CCC(N)=O)C(=O)N[C@@H](CCCNC(=N)N)C(=O)N[C@@H](C)C(=O)N[C@@H](CCCCN)C(=O)N[C@@H](CO)C(=O)O)[C@@H](C)O (H-SFRN[dA]VGTGMKKTSFQRAKS-OH)
3 | 184 | 6.76 |  |  | CSCC[C@H](NC(=O)CNC(=O)[C@@H](NC(=O)CNC(=O)[C@@H](NC(=O)CNC(=O)[C@H](CC(N)=O)NC(=O)[C@H](CCCNC(=N)N)NC(=O)[C@H](Cc1ccccc1)NC(=O)C(C)(C)N)C(C)C)[C@@H](C)O)C(=O)N[C@@H](CCCCN)C(=O)N[C@@H](CCCCN)C(=O)N[C@H](C(=O)N[C@@H](CO)C(=O)N[C@@H](Cc1ccccc1)C(=O)N[C@@H](CCC(N)=O)C(=O)N[C@@H](CCCNC(=N)N)C(=O)N[C@@H](C)C(=O)N[C@@H](CCCCN)C(=O)N[C@@H](CO)C(=O)O)[C@@H](C)O (H-[Aib]FRNGVGTGMKKTSFQRAKS-OH)
4 | 175 | 9.12 |  |  | CSCC[C@H](NC(=O)CNC(=O)[C@@H](NC(=O)CNC(=O)[C@@H](NC(=O)CNC(=O)[C@H](CC(N)=O)NC(=O)[C@H](CCCNC(=N)N)NC(=O)[C@H](Cc1ccccc1)NC(=O)[C@@H](N)CO)C(C)C)[C@@H](C)O)C(=O)N[C@@H](CCCCN)C(=O)N[C@@H](CCCCN)C(=O)N[C@H](C(=O)N[C@@H](CO)C(=O)N[C@@H](Cc1ccccc1)C(=O)N[C@@H](CCC(N)=O)C(=O)N[C@@H](CCCNC(=N)N)C(=O)N[C@@H](C)C(=O)N[C@@H](CCCCN)C(=O)N[C@@H](CO)C(=O)O)[C@@H](C)O [NEUROPEPTIDE S] (H-SFRNGVGTGMKKTSFQRAKS-OH)
